Assay results from PMC2939729 (Cancer cell, 2010).

System: basic fibroblast growth factor (bFGF) induced angiogenesis
Assay: bFGF-induced angiogenesis in Matrigel plugs
Format: in vivo
Conditions: mice, Matrigel with 400 ng/mL bFGF, treated for 6 days
Summary of the method: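 Mice were implanted with Matrigel containing 400 ng/mL bFGF and treated with test compound or vehicle for 6 days, starting the next day. Plugs were harvested, sectioned and stained with Masson's trichrome (6 mice, 9 slices), and plug hemoglobin content was measured. Student's t test was used.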

SMILES: CCOc1cc(N2CCC(O)CC2)ccc1Nc1ncc2c(n1)N(C)c1ccccc1C(=O)N2C [XMD8-92]
- bFGF induced angiogenesis in Matrigel plugs: significantly inhibits
